# High-throughput results from PubChem.
# A selection: hits, their analogues and other compounds. The true share with any hit is near 4.8%.
# HSF1 activator: HSF-1 activators, primary screen, NIH3T3-HGL cells, MG132 stress, luminescence, single point; NIH3T3-HGL HSF-1 luciferase reporter, 8 h; 100% = twice DMSO control signal; activation, % at 9 µM; 1.7% of 300,000 active;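 active = mean replicate activation of at least 50% with a set share of replicates each reaching 50%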;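 note: 0% = median of the neutral control wells and 100% = twice that signal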
# GPR7 antagonist: GPR7 receptor antagonists, primary screen, cell-based, fluorescence, single concentration. AID 1861, 2009. inhibition, % at 4.4 µM. Neuropeptides B/W receptor type 1 (Homo sapiens), P48145. GPR7-expressing cells, fluorescence antagonist assay. 1.1% of 290,000 active; in the data active = inhibition above about 16%, passing the limit was not always enough;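 note: cells stimulated with the agonist NPW; 0% = agonist with vehicle and 100% = vehicle without agonist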
# Target sequence (P48145 whole entry, looked up): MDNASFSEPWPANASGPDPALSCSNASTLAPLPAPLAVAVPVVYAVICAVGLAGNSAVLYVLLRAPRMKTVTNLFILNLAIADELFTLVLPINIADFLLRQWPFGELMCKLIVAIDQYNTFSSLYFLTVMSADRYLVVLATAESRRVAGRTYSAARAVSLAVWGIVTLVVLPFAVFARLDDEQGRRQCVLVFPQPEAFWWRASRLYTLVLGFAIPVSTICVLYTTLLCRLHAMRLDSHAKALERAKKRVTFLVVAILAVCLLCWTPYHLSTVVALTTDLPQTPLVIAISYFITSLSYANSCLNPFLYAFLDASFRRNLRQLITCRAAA
# T cruzi repl: inhibitors of intracellular T. cruzi growth, primary screen, luminescence, NIH3T3 host cells. inhibition, % (no concentration beside the values). T. cruzi beta-gal in NIH3T3, 90 h. 1.4% of 300,000 active. AID 1885, 2009;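 active = mean inhibition across valid replicates above about 55%, limit read from the data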;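 note: signal also drops with host cell toxicity which is not excluded here; 0% = plate median of DMSO wells and 100% = zero luminescence signal; higher percent means less beta-gal luminescence so fewer parasites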
#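 Test system: β-gal T. cruzi (Tulahuen C4) inside NIH/3T3 cells / Quantity: 5,000 cells/well / Measured by: luminescence from GalScreen with 0.05% NP40, read after 60 min / Medium: DMEM plus 2% FBS / Measure: parasite load inhibition, % / Reagent: Tulahuen C4 trypomastigotes, 5000/well / Schedule: co-culture of at least 90 h after 3 h attachment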
# HSF1 inhib: HSF1 inhibitors in luciferase reporter cells, primary screen, cell-based, NIH3T3, luminescence; NIH3T3-HGL HSE-luciferase, MG132-induced, luminescence 8 h; stronger effect = lower value; activity change, negative = inhibition, % at 7.5 µM (by protocol); 0.77% of 300,000 active;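 active = more than half of replicate wells show activity change below -50%, luminescence cut by over half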;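 note: luciferase reports HSF-1 transcriptional activity via heat shock element; 0% = median of DMSO wells and -100% = zero luminescence signal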
# 697 NFkB inh: inhibitors of PMA/ionomycin-induced NF-kB reporter, 697 cells, primary screen, B-cell NF-kB inhibitor project, cell-based, luminescence, uHTS; 697 B-cell NF-kB luciferase reporter, 16 h; inhibition, % at 4 µM; 0.33% of 330,000 active; in the data active = inhibition above about 35%
# Jurkat NFkB inh: inhibitors of induced NF-kB luciferase reporter, primary screen, TCR NF-kB activation inhibitor project, cell-based, luminescence, uHTS | AID 435003, 2010 | 0.53% of 330,000 active | Jurkat, PMA/ionomycin-induced NF-kB luciferase reporter | inhibition, % at 4 µM; in the data active = inhibition above about 50%
# Jurkat NFkB conf: PMA/ionomycin-induced NF-kB reporter inhibitors, Jurkat retest, confirmation, T-cell NF-kB inhibitor project, cell-based, luminescence, single concentration | shares compounds with Jurkat NFkB inh | Jurkat NF-kB luciferase, 16 h | inhibition, % at 4 µM | 27% of 2,700 active | AID 435020, 2010;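 active = inhibition reaching about 45% at 4 µM in either replicate, limit read from the data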;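 note: plate controls were PMA/ionomycin stimulated DMSO wells for no effect and unstimulated DMSO wells for full effect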
# * hit, by the source's call; ? = inconclusive; nt = no result given.
SMILES,HSF1 activator,GPR7 antagonist,T cruzi repl,HSF1 inhib,697 NFkB inh,Jurkat NFkB inh,Jurkat NFkB conf
O=C(/C=C/c1cccs1)N1CCc2ccccc21,19.5,7.8,5.4,5.9,-193.5,-161.0,-102.3
COc1ccccc1NC(=S)N(Cc1ccco1)Cc1cc2cc(C)c(C)cc2[nH]c1=O,12.1,-7.0,-1.8,6.2,-17.0,66.8*,5.0
COc1ccccc1C(=O)NC(=O)COC(=O)c1ccc([N+](=O)[O-])cc1,-21.1,nt,-7.0,-0.3,11.4,8.4,nt
CN1CCN(C(=O)CNc2ccc(C(F)(F)F)cc2[N+](=O)[O-])CC1,23.7,10.8,14.3,0.4,-9.8,3.8,nt
CC(C)Oc1ccccc1C1CC(=O)Nc2cc3c(cc21)OCCO3 (stereo not given),-22.5,7.3,10.0,-23.4,-19.6,78.1*,50.7*
CCC/C(O)=C1\C(=O)CC(C)(C)CC1=Nc1ccc(OC)cc1OC,-9.9,16.2*,9.4,-5.4,-40.3,61.9*,39.0
CCOc1ccccc1C1CC(=O)Nc2cc3c(cc21)OCO3 (stereo not given),-17.4,1.9,12.8,-24.7,-0.7,63.1*,60.5*
COc1ccc(CNCC(=O)Nc2ccccc2-n2cccc2)cc1,15.7,-5.2,-14.9,-1.6,-28.3,68.4*,13.1
N#Cc1ccc(/C=N/N=C(N)N)cc1,-3.3,-7.8,35.4,-3.3,-0.1,5.7,nt
C/C(=N\NC(=O)c1ccc(Cl)cc1)c1ccccn1,18.1,-1.5,60.5*,4.7,-123.0,98.0*,-0.9
CCCCCn1c2c(c(=N)c3ccccc31)CCC2,-17.4,-0.5,59.2*,-8.4,34.7,74.1*,47.5*
CCOC(=O)c1c(NC(=O)CSc2nc3ccccc3s2)sc(C)c1C,12.4,2.1,22.1,14.1,-14.3,-5.3,nt
O=c1[nH]c(CSc2ncnc3sccc23)nc2cc(C(F)(F)F)ccc12,-11.9,-8.5,7.0,0.6,-15.1,10.1,nt
CC(C)(C)c1ccc2c(c1)N(CC(=O)O)C(=O)CO2,-4.3,4.9,7.3,1.6,13.0,-9.3,nt
Cc1ccc2[nH]c(=O)c(CN(CCO)C(=O)N(C)C)cc2c1,-12.2,-4.2,1.7,-4.3,-3.3,-3.1,nt
COc1ccc(-c2[nH]ncc2C2N=C(N)Nc3nc4ccccc4n32)cc1 (stereo not given),4.6,-7.6,-0.6,-8.1,12.4,0.0,nt
CC(NC(=O)COc1ncnc2cc([N+](=O)[O-])ccc12)c1ccccc1 (stereo not given),-1.1,-4.5,-10.5,0.8,-1.2,3.1,nt
Cc1ccc(Nc2cc(C)nn2-c2nc(C)cc(=O)[nH]2)cc1,-7.6,5.2,56.0*,-7.6,-107.0,97.4*,67.5*
COc1ccc(OC)c(NC(=O)CCn2ccnc2)c1,12.6,-7.3,6.4,-8.2,3.0,9.6,nt
O=C(Nc1ccc(Cl)cn1)c1ccc2c(Cl)c3c(nc2c1)CCC3,-61.6,-5.9,-1.3,?,-168.3,-157.3,-93.0
Cn1c(C(=O)Nc2ccc3c(c2)OCO3)cc2sccc21,65.8*,-6.7,-0.4,31.0,-139.6,-159.8,-63.0
COc1ccc2oc(=Nc3cc(F)ccc3F)c(C(N)=O)cc2c1,70.5*,7.4,-1.2,34.2,-63.8,65.3*,24.8
Cc1ccc(C)c(OCC(=O)O/N=C(\N)c2cccnc2)c1,31.6,5.8,14.8,5.9,17.4,-2.6,nt
Cc1ccc(N/C(N)=N/c2nc(CSc3nnc(C)s3)cc(=O)[nH]2)c(C)c1,nt,30.7*,-17.5,nt,-5.5,71.6*,52.5*
COc1ccc(CN2CCN(C(=O)C3CCN(S(=O)(=O)c4cccs4)CC3)CC2)c(OC)c1OC,11.6,-3.7,-0.7,-3.9,-11.7,3.7,nt
SMILES,HSF1 activator,GPR7 antagonist,T cruzi repl,HSF1 inhib,697 NFkB inh,Jurkat NFkB inh,Jurkat NFkB conf
N#CC1=C(N)Oc2c(ccc3cccnc23)C1c1ccccc1 (stereo not given),-11.9,-11.6,53.0,0.6,-5.2,65.6*,32.4
CC(=O)c1cc2c(cc1NC(=O)c1cc(C)nn1-c1ccccc1)OCO2,1.1,-10.7,-13.1,-4.0,-63.0,55.2*,24.4
CCCCCCCCCCn1c2c(c(=N)c3c1CCC3)CCC2,-2.2,77.4*,68.4*,-4.1,0.4,82.2*,75.0*
O=C(c1cc(-c2ccncc2)nc2c(Cl)cccc12)N1CCN(c2ccccc2F)CC1,-13.9,8.1,20.1,-0.2,1.0,59.9*,36.4
CSC1=C(C#N)C(c2ccc3c(c2)OCO3)C2=C(CCCC2=O)N1 (stereo not given),7.3,-1.4,7.3,6.7,-8.2,3.2,nt
C=CCOc1cccc(C(=O)N2CCCC(CNS(=O)(=O)c3cccs3)C2)c1 (stereo not given),21.0,14.9,-14.5,2.5,-12.4,5.9,nt
COC(=O)c1c(-c2cccc3ccccc23)csc1NC(=O)Cc1ccc(OC)c(OC)c1,-16.8,-12.4,57.3*,-7.4,-4.5,53.1*,25.2
CC(C)Cc1cc(C(=O)N2CCCC(CO)(Cc3ccc(F)cc3)C2)no1 (stereo not given),15.9,18.2,3.9,12.2,-11.0,-9.0,nt
Clc1ccc(OCc2nc(-c3ccncc3)no2)c(Br)c1,85.2*,-5.0,47.3,52.1,-196.1,-165.7,-96.2
CSc1ccc(COC(=O)c2cc([N+](=O)[O-])ccc2N2CCOCC2)cc1,-34.7,nt,40.8,-29.1,-84.8,81.1*,66.3*
O=C(COC(=O)c1ccc([N+](=O)[O-])o1)Nc1cccc(S(=O)(=O)N2CCCCC2)c1,7.2,-4.6,-5.3,2.2,10.2,6.3,nt
O=C(COC(=O)C(c1ccccc1)c1ccccc1)NCc1ccco1,1.1,-12.9,11.2,-0.9,17.1,6.8,nt
COc1cc(C)ccc1OCc1cc(C(=O)N2CCCCCCC2)no1,33.5,10.1,0.4,27.9,-73.4,-78.2,nt
Cc1ccc(NCC(=O)Nc2cccc(S(=O)(=O)N(C)C)c2)c(Cl)c1,-9.0,7.0,-2.2,-6.8,-7.2,5.4,nt
CCCc1cc(=O)oc2cc(OC3CCCCC3=O)ccc12 (stereo not given),11.6,-5.9,0.4,9.5,9.2,-25.5,nt
CCc1ccc(/C=N/NC(=O)c2cc(-c3ccncc3)nc3ccccc23)s1,-23.1,3.1,-21.8,-11.4,-74.8,63.4*,49.8*
Cc1coc2cc3oc(=O)ccc3cc12,-1.6,13.8,-1.5,-5.7,-2.7,-12.0,nt
Cc1ccc2c(c1)sc1nc(=O)n(-c3ccccc3)c(=O)n12,58.1*,4.5,-2.2,31.6,-169.0,-183.4,-114.3
c1ccc(-c2noc(-c3cccc4ccccc34)n2)cc1,?,-3.5,-14.2,30.1,-179.4,-131.0,nt
